Assay results reported in ChEMBL document CHEMBL1157184, “Hymenoic acid, a novel specific inhibitor of human DNA polymerase lambda from a fungus of Hymenochaetaceae sp” (Bioorg Med Chem, 2008).
Activity calls are given as the source filed them.

How the values were obtained:
[1] = biological target: DNA polymerase (Drosophila melanogaster) (UniProt Q9GV40); experiment: Inhibition of fruit fly DNA polymerase epsilon at 200 uM
Method in brief: (§1)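 Compound dissolved in DMSO and sonicated 30 s, then held with each polymerase (final 0.05 U) in 50 mM Tris-HCl pH 7.5, 1 mM DTT, 50% glycerol, 0.1 mM EDTA at 0 °C for 10 min. Reaction with poly(dA)/oligo(dT)12-18 and dTTP ran 60 min at 37 °C (Taq at 74 °C). Activity relative to no-compound control; means ± SEM, four independent experiments.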

[2] = biological target: T1, DNA polymerase eta (Homo sapiens) (UniProt Q9Y253); experiment: Inhibition of human DNA polymerase eta at 200 uM; method in brief: as §1
T1 sequence (whole entry): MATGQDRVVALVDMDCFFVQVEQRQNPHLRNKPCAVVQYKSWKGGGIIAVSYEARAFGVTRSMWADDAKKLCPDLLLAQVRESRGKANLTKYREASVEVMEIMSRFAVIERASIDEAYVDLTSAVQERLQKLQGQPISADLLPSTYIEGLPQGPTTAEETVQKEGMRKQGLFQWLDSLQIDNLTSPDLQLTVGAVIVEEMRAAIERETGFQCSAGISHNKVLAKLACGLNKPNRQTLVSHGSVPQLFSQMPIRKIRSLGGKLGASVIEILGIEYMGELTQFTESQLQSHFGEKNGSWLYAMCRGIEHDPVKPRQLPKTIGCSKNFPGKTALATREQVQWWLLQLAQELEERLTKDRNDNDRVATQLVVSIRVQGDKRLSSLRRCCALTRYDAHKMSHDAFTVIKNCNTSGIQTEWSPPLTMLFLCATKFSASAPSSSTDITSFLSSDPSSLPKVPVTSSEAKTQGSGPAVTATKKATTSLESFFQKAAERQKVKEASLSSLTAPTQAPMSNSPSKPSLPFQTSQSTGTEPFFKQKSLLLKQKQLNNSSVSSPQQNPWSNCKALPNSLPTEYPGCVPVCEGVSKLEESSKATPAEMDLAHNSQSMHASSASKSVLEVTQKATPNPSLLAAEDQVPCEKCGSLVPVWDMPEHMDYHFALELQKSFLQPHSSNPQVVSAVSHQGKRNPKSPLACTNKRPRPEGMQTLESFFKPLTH

[3] = biological target: T2, DNA polymerase alpha subunit B (Bos taurus) (UniProt Q58D13); experiment: Inhibition of primase activity of calf polymerase alpha at 200 uM
T2 sequence (whole entry): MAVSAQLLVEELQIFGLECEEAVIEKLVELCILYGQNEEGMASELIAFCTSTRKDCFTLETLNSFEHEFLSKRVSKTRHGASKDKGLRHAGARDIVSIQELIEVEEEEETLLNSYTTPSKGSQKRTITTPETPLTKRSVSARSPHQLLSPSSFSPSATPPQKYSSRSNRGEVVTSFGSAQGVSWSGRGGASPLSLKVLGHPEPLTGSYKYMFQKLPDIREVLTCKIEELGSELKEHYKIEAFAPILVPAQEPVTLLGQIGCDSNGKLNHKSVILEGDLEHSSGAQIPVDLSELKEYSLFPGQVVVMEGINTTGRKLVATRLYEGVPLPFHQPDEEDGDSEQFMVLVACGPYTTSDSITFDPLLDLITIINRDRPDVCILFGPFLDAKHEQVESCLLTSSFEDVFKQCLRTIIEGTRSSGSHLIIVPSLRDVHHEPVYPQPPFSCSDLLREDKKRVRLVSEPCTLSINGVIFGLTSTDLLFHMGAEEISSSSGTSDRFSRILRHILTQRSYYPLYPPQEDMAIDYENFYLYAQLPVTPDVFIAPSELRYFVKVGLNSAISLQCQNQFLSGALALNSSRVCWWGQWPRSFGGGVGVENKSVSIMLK

Bos taurus = species on record: Bos taurus; experiment: Inhibition of bovine deoxyribonuclease 1 at 200 uM
Method in brief: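 Each enzyme (0.05 U) was incubated with 200 μM compound. Activity was expressed as a percentage of the activity without compound (100%). Means ± SEM of four independent experiments.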

[4] = biological target: DNA polymerase beta (Rattus norvegicus) (UniProt P06766); experiment: Inhibition of rat DNA polymerase beta at 200 uM; method in brief: as §1

Measured: Activity

DNA polymerase (Drosophila melanogaster), sequence (Q9GV40 as listed by the source): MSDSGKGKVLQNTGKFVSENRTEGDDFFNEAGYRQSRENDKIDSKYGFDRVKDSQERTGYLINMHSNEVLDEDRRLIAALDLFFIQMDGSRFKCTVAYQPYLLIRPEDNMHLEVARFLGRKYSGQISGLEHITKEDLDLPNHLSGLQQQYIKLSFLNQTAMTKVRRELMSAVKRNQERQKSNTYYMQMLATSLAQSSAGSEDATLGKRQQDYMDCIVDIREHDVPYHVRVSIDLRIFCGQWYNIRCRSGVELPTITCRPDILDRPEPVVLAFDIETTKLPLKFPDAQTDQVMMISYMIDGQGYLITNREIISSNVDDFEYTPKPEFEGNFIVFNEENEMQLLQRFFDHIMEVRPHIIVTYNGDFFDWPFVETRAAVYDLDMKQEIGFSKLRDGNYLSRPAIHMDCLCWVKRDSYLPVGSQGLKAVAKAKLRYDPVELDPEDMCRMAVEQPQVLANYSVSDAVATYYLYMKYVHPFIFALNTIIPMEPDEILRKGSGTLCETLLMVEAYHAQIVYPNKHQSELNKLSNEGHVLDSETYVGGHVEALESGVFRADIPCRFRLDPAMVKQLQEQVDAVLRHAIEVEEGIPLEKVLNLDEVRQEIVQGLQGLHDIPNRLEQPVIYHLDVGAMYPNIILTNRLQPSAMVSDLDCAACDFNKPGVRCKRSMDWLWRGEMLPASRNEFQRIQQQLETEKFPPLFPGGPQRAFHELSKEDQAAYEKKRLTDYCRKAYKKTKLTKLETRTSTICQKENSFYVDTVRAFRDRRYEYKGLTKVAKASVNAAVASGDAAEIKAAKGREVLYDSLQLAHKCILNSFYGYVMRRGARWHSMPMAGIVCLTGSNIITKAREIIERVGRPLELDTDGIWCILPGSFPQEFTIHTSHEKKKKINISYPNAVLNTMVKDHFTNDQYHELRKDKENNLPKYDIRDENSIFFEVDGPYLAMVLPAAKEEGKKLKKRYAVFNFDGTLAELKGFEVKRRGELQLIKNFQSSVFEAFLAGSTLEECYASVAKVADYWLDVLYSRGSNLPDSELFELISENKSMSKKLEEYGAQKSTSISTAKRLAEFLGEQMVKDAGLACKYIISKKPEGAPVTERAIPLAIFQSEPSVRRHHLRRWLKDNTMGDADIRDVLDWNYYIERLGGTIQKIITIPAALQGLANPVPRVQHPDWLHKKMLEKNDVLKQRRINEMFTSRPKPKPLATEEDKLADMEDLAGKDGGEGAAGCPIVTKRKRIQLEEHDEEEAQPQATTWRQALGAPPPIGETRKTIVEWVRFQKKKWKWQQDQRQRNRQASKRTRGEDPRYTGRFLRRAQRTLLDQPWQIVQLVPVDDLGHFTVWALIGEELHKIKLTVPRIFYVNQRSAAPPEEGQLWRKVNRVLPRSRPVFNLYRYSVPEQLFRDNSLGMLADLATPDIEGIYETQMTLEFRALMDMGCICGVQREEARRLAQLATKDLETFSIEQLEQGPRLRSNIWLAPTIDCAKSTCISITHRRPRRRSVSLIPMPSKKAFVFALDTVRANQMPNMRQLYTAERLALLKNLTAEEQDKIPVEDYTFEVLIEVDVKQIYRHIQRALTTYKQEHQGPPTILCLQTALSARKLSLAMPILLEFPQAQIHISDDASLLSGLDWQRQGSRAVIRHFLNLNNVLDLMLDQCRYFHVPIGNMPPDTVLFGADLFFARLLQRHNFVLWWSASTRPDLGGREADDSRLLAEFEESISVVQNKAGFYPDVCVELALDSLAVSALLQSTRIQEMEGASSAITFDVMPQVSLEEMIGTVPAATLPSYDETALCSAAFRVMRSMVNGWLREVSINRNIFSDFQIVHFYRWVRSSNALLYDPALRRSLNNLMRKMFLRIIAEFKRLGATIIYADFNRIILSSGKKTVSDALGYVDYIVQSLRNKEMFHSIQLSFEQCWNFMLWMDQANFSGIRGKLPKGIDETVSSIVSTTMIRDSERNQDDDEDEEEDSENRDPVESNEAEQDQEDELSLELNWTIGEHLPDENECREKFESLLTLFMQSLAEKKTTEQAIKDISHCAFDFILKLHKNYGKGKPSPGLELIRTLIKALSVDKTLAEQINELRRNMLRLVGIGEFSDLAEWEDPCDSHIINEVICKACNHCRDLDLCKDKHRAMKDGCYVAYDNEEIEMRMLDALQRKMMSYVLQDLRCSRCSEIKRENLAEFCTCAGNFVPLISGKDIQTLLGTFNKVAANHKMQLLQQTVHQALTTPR

C/C(=C\CC[C@H](C)C(=O)O)[C@H]1CC[C@H](C(=O)O)CC1
inactive: all assays above
